Measurements published in paper PMC4831591 (International Journal of Nanomedicine, 2016).
Converted amounts (≈) assume the structure as drawn.

Tests used:
[1] = In vitro drug-release assay by dialysis; format: physicochemical; details: 37°C, PBS pH 7.4, 48 hours, n=3
How it was run: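 Dialysis in 2,000 Da MWCO bag against PBS pH 7.4, stirred 48 h at 37±0.5°C. Medium sampled at time points and replaced. Total drug found by methanol disruption of liposomes. Quantified by HPLC: C18 column, methanol/0.025 M KH2PO4 (11:89, pH 3 with H3PO4), 1.0 mL/min, UV 210 nm; n=3.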

H22 cells = test: In vitro cytotoxicity, MTT assay; format: cell-based, murine; details: n=3
How it was run: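 Log-phase H22 cells seeded at 10^4/well, grown 24 h, medium renewed. Treated at 0.8, 4, 20, 100, 500 μg/mL for 24 or 48 h; blank liposomes at matched concentrations. MTT (5 mg/mL stock in PBS) added for 4 h, formazan dissolved in DMSO, A490 read. Inhibition rate = (1 − A490 treated/A490 untreated)×100.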

[2] = Biodistribution study in H22 tumor-bearing mice; format: in vivo; details: n=6; for AUC0–8 / Cmax / t½: 2 mg/kg intravenous
How it was run: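 Subcutaneous H22 model: ascites cells from donor mice diluted in saline to 1×10^7/mL and injected into right hind limb (~0.1 mL/10 g). At ~300 mm3 tumor, mice randomized; single tail-vein 2 mg/kg; killed at 1, 2, 4, 8 h (n=6). Tumor and organs rinsed, weighed, homogenized 1:4 w/v in saline. HCl/IS/acetone extraction; FDA-validated LC-MS/MS. Noncompartmental AUC0–8, Cmax; Te = AUC target/(target+untargeted)×100.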

H22 tumor-bearing mice = test: In vivo antineoplastic activity in H22 tumor-bearing mice; details: 2 mg/kg per day, days 1–9, measured on day 10, n=10
How it was run: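 H22 cells in saline (1×10^7/mL) injected subcutaneously in right hind limb on day 0. Mice randomized to PBS control or treatment, 2 mg/kg tail vein daily on days 1–9 (n=10). Tumor volume by caliper and body weight daily. Killed day 10 and tumors excised and weighed. IRw = (1 − Wdrug/Wcontrol)×100.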

SMILES: O=C(O)[C@@H]1[C@H](C(=O)O)[C@H]2CC[C@@H]1O2 [DM-NCTD, diacid metabolite of norcantharidin]
- In vitro release of DM-NCTD [1]: quickly and completely released
- IC50 on H22 cell lines (H22 cells; 24 hours): 39.6 ± 1.20 µg/mL (≈ 213 µM)
- IC50 on H22 cell lines (H22 cells; 48 hours): 30.0 ± 1.73 µg/mL (≈ 161 µM)
- Time at which the highest concentrations were achieved in tissues and tumors ([2]; 2 mg/kg tail vein): 2 h
- AUC0–8 ([2]; heart): 116.98±10.63 ng⋅h/mL
- Cmax ([2]; heart): 24.08 ± 2.39 ng/mL
- t½ ([2]; heart): 110 ± 15 min
- AUC0–8 ([2]; kidney): 1,283.72±66.1 ng⋅h/mL
- Cmax ([2]; kidney): 427.14 ± 20.81 ng/mL
- t½ ([2]; kidney): 56.4 ± 16.8 min
- AUC0–8 ([2]; liver): 1,481.15±51.3 ng⋅h/mL
- Cmax ([2]; liver): 330.15 ± 13.96 ng/mL
- t½ ([2]; liver): 56.4 ± 13.2 min
- AUC0–8 ([2]; lung): 266.17±13.55 ng⋅h/mL
- Cmax ([2]; lung): 73.43 ± 6.17 ng/mL
- t½ ([2]; lung): 90.6 ± 19.2 min
- AUC0–8 ([2]; spleen): 740.09±25.16 ng⋅h/mL
- Cmax ([2]; spleen): 340.11 ± 17.74 ng/mL
- t½ ([2]; spleen): 53.4 ± 1.2 min
- AUC0–8 ([2]; tumor): 223.18±17.56 ng⋅h/mL
- Cmax ([2]; tumor): 54.57 ± 9.21 ng/mL
- t½ ([2]; tumor): 61.2 ± 8.4 min
- Tumor weight (H22 tumor-bearing mice): 1.02 ± 0.3 g
- IRw (inhibition rate on tumor weight) (H22 tumor-bearing mice; vs PBS control): 30.14%
